DNMT1 inh – DNMT1 (human) enzyme inhibition | inhibition (reported as % activation of signal), % at 10 µM | 360,000 compounds, 0.83% hits | DNMT1 molecular beacon, Hinp1I cleavage, fluorescence; in the data active = inhibition above about 50%
SUMO1 PPI mod – modulators of human SUMO1-mediated protein-protein interactions. 360,000 compounds, 0.33% hits. P63165. AID 602429. inhibition, % at 20 µM. SUMO1 binding to a labelled peptide, TR-FRET, 1 h; in the data active = inhibition above about 37%
Target sequence (P63165 whole entry, looked up): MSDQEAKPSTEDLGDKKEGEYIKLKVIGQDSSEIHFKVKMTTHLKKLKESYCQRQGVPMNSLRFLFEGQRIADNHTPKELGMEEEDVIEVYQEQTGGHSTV
Scp-1 inhibitor – Scp-1 (human) phosphatase inhibition; Q9GZU7; Recombinant Scp1, phosphopeptide, malachite green phosphate absorbance; inhibition, % at 20 µM; 340,000 compounds, 0.88% hits; AID 493091;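 active = inhibition above about 50% at 20 µM, limit read from the data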;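 note: plate controls were DMSO wells with enzyme for no effect and wells lacking enzyme for full effect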
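Test system: SCP-1 catalytic domain; Buffer or medium: Acidic Tris acetate buffer with magnesium and detergent; Also added: Phosphorylated 17-residue peptide substrate; Compound: single 20 µM dose, 1% DMSO; Schedule: enzyme reaction 45 min at room temperature, colour 5 min, stabilisation 30 min; Signal: Phosphate-binding colour reagent, absorbance read at 630 nm.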
LMPTP block – blocks human LMPTP phosphatase | inhibition, % at 20 µM | 360,000 compounds, 0.22% hits | recombinant LMPTP-A, OMFP fluorogenic substrate, fluorescence intensity;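 active = compounds that cut the enzyme signal by at least half of the control window in the single-dose screen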;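 note: plate controls were DMSO wells with enzyme plus substrate for no effect and substrate without enzyme for full effect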
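Assay system: LMPTP-A phosphatase enzyme | Input: 0.625 nM enzyme | Also added: Fluorogenic phosphatase substrate OMFP at 400 µM final | Compound dosing: One test concentration per compound, 20 µM, with 3% DMSO overall | Schedule: 50 min enzyme reaction at room temperature, protected from light | Signal: Fluorescence intensity | Benchmarks: no-enzyme and uninhibited controls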
HKDC1 inhibitor – inhibitors of human hexokinase HKDC1; Q2TB90; recombinant HKDC1, G6PDH/diaphorase resazurin coupled fluorescence; inhibition, % at 20 µM; 340,000 compounds, 0.16% hits; AID 493160;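 active = inhibition above about 35% when tested at 20 µM, limit read from the data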;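 note: plate controls were DMSO wells with enzyme for no effect and DMSO wells lacking enzyme for full effect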
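test system = in-house recombinant HK5 (HKDC1) enzyme | amount = HKDC1 at 5 µg/mL | control set = DMSO-enzyme wells negative, buffer-substituted wells positive | compound = one dose of 20 µM, 1% DMSO | schedule = reaction time 90 min, room temperature, protected from light | technique = resorufin fluorescence at 613 nm | reagent = glucose with 1 mM ATP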
STEP block – inhibitors of human striatal-enriched phosphatase STEP. P54829. inhibition, % at 20 µM. 360,000 compounds, 0.25% hits. recombinant STEP, OMFP fluorogenic substrate, fluorescence. AID 588621;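 active = inhibition at 20 µM, scaled per plate between control wells, above about 37%, limit read from the data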;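 note: 0% = DMSO with enzyme and substrate and 100% = substrate only without enzyme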
Target sequence (P54829 whole entry, looked up): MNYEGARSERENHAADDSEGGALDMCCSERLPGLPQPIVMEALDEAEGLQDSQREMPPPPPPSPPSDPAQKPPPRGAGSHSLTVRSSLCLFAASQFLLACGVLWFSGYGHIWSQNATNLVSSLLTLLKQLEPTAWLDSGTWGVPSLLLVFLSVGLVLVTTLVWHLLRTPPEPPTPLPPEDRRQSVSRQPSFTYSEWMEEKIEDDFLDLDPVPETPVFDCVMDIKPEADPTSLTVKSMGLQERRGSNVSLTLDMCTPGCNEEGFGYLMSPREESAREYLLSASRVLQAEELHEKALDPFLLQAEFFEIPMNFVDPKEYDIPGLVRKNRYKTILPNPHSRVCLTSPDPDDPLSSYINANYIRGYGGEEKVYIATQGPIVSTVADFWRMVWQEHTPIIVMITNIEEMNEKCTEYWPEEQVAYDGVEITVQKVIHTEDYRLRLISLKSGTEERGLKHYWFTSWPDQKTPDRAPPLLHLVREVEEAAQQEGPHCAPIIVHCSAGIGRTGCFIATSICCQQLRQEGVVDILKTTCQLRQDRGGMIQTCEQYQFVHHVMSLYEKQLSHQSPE
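System: isolated STEP enzyme; schedule: 20 min enzyme reaction at room temperature, protected from light; medium: Bis-Tris buffer pH 6.0, 2.5 mM DTT, 0.005% Tween 20; signal: fluorescence, 480/540 nm; dosing: single compound dose of 20 µM, 1% DMSO final; also added: OMFP substrate, 25 µM final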
Beacon interf DR – counter-screen for DNMT1 inhibitors: spectral interference, dose response; molecular beacon fluorescence; IC50, µM; shares compounds with DNMT1 inh; 200 tested, under 10 active; call rule not given here
DNMT1 inh conf – confirmation of human DNMT1 inhibitors; shares compounds with DNMT1 inh; DNMT1 molecular beacon HinP1I cleavage, fluorescence; inhibition, % at 10 µM; 2,300 compounds, 8% hits; AID 602385;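 active = average inhibition of at least 30% in the single-concentration confirmation test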
Beacon interf – beacon fluorescence artifact counter-screen | shares compounds with DNMT1 inh | DNMT1 molecular beacon spectral interference counterscreen, fluorescence 485/520 | activation (fluorescence interference), % at 10 µM | 2,300 compounds, 1% hits;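 active = activation of at least 30% at 10 µM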;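 note: DNMT1 catalytic domain with a HinP1I cleavage step and a FAM/dabcyl DNA beacon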
* marks the source's active call; other numbers are inactive results; · = not tested or not shown. The list is not random: actives were taken first. Their share in the collection is about 1.8%.

SMILES | DNMT1 inh | SUMO1 PPI mod | Scp-1 inhibitor | LMPTP block | HKDC1 inhibitor | STEP block | DNMT1 inh conf | Beacon interf | others
Cc1ccc2oc(-c3ccc(C)c(NC(=O)Cc4cccs4)c3)nc2c1 | 51.9* | 4.2 | -4.4 | -0.7 | -4.0 | -1.0 | 2.4 | -0.4
CCOc1ccccc1/C=C\c1nc(O)c([N+](=O)[O-])c(=O)[nH]1 | 2.4 | -17.5 | -10.0 | -0.3 | 4.7 | 1.2 | · | ·
CCOC(=O)c1cnn(-c2ccc(C)cc2)c1N | 0.8 | 2.0 | -4.8 | 0.5 | -1.6 | -2.4 | · | ·
CN(CC(=O)Nc1cccc(F)c1)C(=O)c1cc(-c2ccco2)nc2ccccc12 | 86.6* | 10.6 | 82.6* | 33.8 | 9.3 | 16.2 | 9.2 | -0.2
Cc1ccc(Nc2nnc(SCc3nc4ccccc4c(=O)[nH]3)s2)cc1 | 66.0* | -0.3 | 0.2 | 0.1 | -6.9 | -0.8 | 1.8 | -1.4
CC(C)(C)OC(=O)N(Cc1ccccc1)Cc1cccc(OCc2cccc(NC(=O)c3ccccc3)c2)c1 | 2.2 | 4.0 | -16.6 | 3.2 | -1.5 | -2.9 | · | ·
Cc1ccc(Cl)cc1NC(=O)COC(=O)C1CCCC1 | 54.9* | -4.0 | -0.4 | -1.3 | -8.5 | -1.7 | 2.6 | 0.6
CN(CCC#N)C(=O)COC(=O)c1c2c(nc3ccccc13)/C(=C/c1ccco1)CC2 | 100.0* | 14.7 | 77.7* | 58.9* | 12.6 | 3.0 | 21.0 | 12.8
Cc1cc2cc(CNC(=O)Nc3ccccc3)ccc2n1C | 54.0* | -6.4 | 3.1 | 6.2 | -5.2 | 3.1 | 1.5 | 4.6
Cc1c(OCC(=O)N[C@@H](Cc2c[nH]c3ccccc23)C(=O)O)ccc2c1oc(=O)c1ccccc12 | -4.9 | 26.9 | 4.1 | 0.7 | 1.6 | 2.0 | · | ·
O=C(NC1CCCC1)C1C(c2ccc(C(F)(F)F)cc2)=Nc2ccccc2N1C(=O)c1cccc2ccccc12 (stereo not drawn) | · | -7.3 | · | 0.6 | · | · | · | ·
FC(F)(F)c1cc(-c2ccco2)nc2ncnn12 | 0.7 | -15.6 | -5.5 | -2.0 | -10.5 | -3.9 | · | ·
Cc1cc(O)cc2c1C(=O)/C(=C/c1ccco1)O2 | 64.8* | -8.4 | -17.9 | 0.1 | 1.9 | 2.0 | 6.2 | 5.8
Cc1cc(C)c(S(=O)(=O)N2CCCC(C(=O)NCc3ccccn3)C2)c(C)c1 (stereo not drawn) | -0.7 | -0.9 | -6.4 | -0.2 | 3.0 | 0.5 | · | ·
CC(C)C[C@H]1CN([C@@H](CC(C)C)CN2CCC[C@H]2CN2C(=O)C(=O)NC[C@@H]2Cc2ccc(O)cc2)C(=O)C(=O)N1CC1CCCCCC1 | · | 0.4 | · | -0.6 | · | · | · | ·
C=CCNC(=O)COC(=O)c1cccnc1Nc1ccccc1F | 3.2 | 0.6 | 6.3 | -0.4 | -1.3 | 4.7 | · | ·
CC(=O)OC1CCC2(C)C3CCC4(C)C(C(C)=O)CCC4C3CC3OC32C1 (stereo not drawn) | -0.8 | 0.5 | -13.2 | 1.1 | -8.1 | -0.5 | · | ·
Cc1cc2cc(CNC(=S)NC3CCCCC3)ccc2n1C | 63.0* | -6.8 | 4.0 | 5.5 | -6.1 | 2.7 | 5.8 | 5.8
CSc1ccc(C2C(C#N)=C(N)Oc3c2ccc(=O)c2c(C)oc(C)c32)cc1 (stereo not drawn) | 73.6* | 21.5 | -7.5 | 15.5 | 11.9 | 6.1 | 4.4 | 5.7
COc1ccc(C(=O)N/C(=C\c2ccc(Cl)cc2)C(=O)NCc2ccncc2)cc1 | 78.9* | -1.8 | · | -2.2 | · | -3.2 | 3.3 | 4.2
CCSc1nnc(NC(=O)C2Cc3ccccc3CN2C(=O)c2ccco2)s1 (stereo not drawn) | 52.9* | 19.7 | -2.3 | 3.0 | 9.4 | 0.7 | 3.6 | -0.5
COc1ccccc1-c1cnc(C(O)c2ccc(F)c(F)c2)[nH]1 (stereo not drawn) | -1.5 | 1.4 | · | -0.3 | · | -1.6 | · | ·
CCOc1ccc(/C=c2\sc3nc(-c4ccco4)nn3c2=O)cc1OCC | 64.7* | 12.1 | 42.1 | 0.5 | 0.5 | 0.9 | 4.3 | -0.7
CC(=O)C[C@@H](O)CC(=O)[C@@H]1OC(=O)[C@@H](C)C/C=C\Cc2ccccc21 | 1.9 | 2.5 | -4.8 | -1.2 | -4.5 | 0.0 | · | ·
CCCCCC(=O)Nc1cccc(C2=NOC3(C2)C[C@@H](C(N)=O)N(C(=O)c2ccc(OC)cc2)C3)c1 (stereo partly drawn) | 7.3 | 16.7 | 14.3 | 0.2 | 0.8 | -0.3 | · | ·
SMILES | DNMT1 inh | SUMO1 PPI mod | Scp-1 inhibitor | LMPTP block | HKDC1 inhibitor | STEP block | DNMT1 inh conf | Beacon interf | others
C=CCn1c(SCc2ccc3c(c2)OCO3)nc2scc(-c3ccco3)c2c1=O | 103.2* | 24.9 | -9.0 | 6.7 | 11.2 | 3.3 | 3.7 | 2.6
COc1ccc(C(=O)OCC(=O)NC(=O)NC2CCCC2)cc1OC | 1.5 | -2.6 | 1.5 | -0.3 | 3.2 | -2.2 | · | ·
CSc1ccc(CNC(=O)C2(C)CCCN(C(C)=O)C2)cc1 (stereo not drawn) | 2.0 | 1.4 | · | -1.2 | · | -0.6 | · | ·
Cc1cc(C(=O)N/N=C/c2cc(Br)c(Br)o2)n[nH]1 | 64.1* | -3.4 | 45.7 | 7.0 | 6.7 | 17.9 | -1.3 | -0.6
O=C(COC(=O)c1cc(-c2ccco2)nc2ccccc12)NCc1ccc2c(c1)OCO2 | 76.6* | 0.1 | 45.7 | 25.9 | 7.1 | -0.1 | 8.4 | 7.8
COc1ccc(-c2nc(CCNC(=O)c3ccco3)cs2)cc1OC | 83.5* | -4.2 | -0.3 | 17.0 | 1.4 | -1.0 | -0.1 | 1.5
